Measured values collected from several papers.
Lines come from different studies, so protocols differ.
Target: Cytochrome P450 1A2 (CYP1A2, Homo sapiens, UniProt P05177)

| SMILES | test | test system | setting | quantity | value |
| --- | --- | --- | --- | --- | --- |
| O=C(Nc1c2c(cc3c1CCC3)CCC2)NS(=O)(=O)/C=C/c1nccs1 | enzyme activity, inhibitor | human, liver microsomes | 10 µM, pH 7.4 | inhibition | 9.5% |
| COc1ccc(CNC(=O)c2ccc(CNCc3cnc4nc(N)nc(N)c4n3)cc2)cc1 | enzyme activity, inhibitor, luciferase |  | 10 µM | inhibition | -18.9% |
| C=C[C@H]1C[N@@]2CC[C@H]1C[C@@H]2[C@@H](O)c1ccnc2ccc(OC)cc12 | enzyme activity, inhibitor | human, liver microsomes | 10 µM | inhibition | -5% |
| COc1ccc(Oc2ccc(CNCc3cnc4nc(N)nc(N)c4n3)cc2)cc1 | enzyme activity, inhibitor, luciferase |  | 10 µM | inhibition | -5.44% |
| N=C(N)NCc1ccc(NC(=O)C23CCC(C(=O)Nc4ccc(C5=CCN(C(=N)N)CC5)cc4)(CC2)CC3)cc1 | enzyme activity, inhibitor | liver microsomes | 10 µM | inhibition | 0% |
| CC(=O)N1CCN(c2ccc(OCC3COC(Cn4ccnc4)(c4ccc(Cl)cc4Cl)O3)cc2)CC1 (stereo not drawn) | enzyme activity, inhibitor | human, liver microsomes | 1 µM | inhibition | -6% |
| Cc1cccc(F)c1N1CCC(N2Cc3cn(CC(C)(F)F)nc3N(Cc3ccccc3C(F)(F)F)C2=O)CC1 | enzyme activity, inhibitor | human, liver microsomes |  | IC50 | > 10 µM |
| O=C(N[C@H](Cc1c[nH]c2ccccc12)C(=O)Nc1ccncc1)c1ccc(-c2cc(F)ccc2F)cc1F | enzyme activity, inhibitor | human, liver microsomes | 1 µM | inhibition | 3% |
| N[C@@H](COCc1ccccc1)C(=O)Nc1nc2ccc(OC(F)(F)F)cc2s1 | metabolic stability | human, liver microsomes | 1 µM, 0 h, pH 7.4 | compound remaining | 100% |
| Nc1nc(N)c2nc(CNc3ccc(C(=O)N4CCC(C(=O)O)CC4)cc3)cnc2n1 | enzyme activity, inhibitor, luciferase |  | 10 µM | inhibition | -33.3% |
| CCc1cc(/C(C)=N/OCc2ccc(C3CCCCC3)c(C(F)(F)F)c2)ccc1CN1CC(C(=O)O)C1 | enzyme activity, inhibitor | human, liver microsomes | 200 µM, 20 min | inhibition | -193% |
| N=C(N)N1CC=C(c2coc(C(=O)Nc3ccc(C4=CCN(C(=N)N)CC4)c(F)c3)c2)CC1 | enzyme activity, inhibitor | liver microsomes | 10 µM | inhibition | 0% |
| CON=C(N)c1ccc(-c2ccc(-c3ccc(C(N)=NOC)cc3)o2)cc1 | enzyme activity, substrate |  |  | Km | 0.4 µM |
| COc1ccc(CNC(=O)c2ccc(CNCc3cnc4nc(N)nc(N)c4n3)cc2)cc1OC | enzyme activity, inhibitor, luciferase |  | 10 µM | inhibition | -18.2% |
| C=CC(=O)Nc1cc(Nc2nccc(Nc3cc(Cl)c(F)cc3C(C)(C)O)n2)c(OC)cc1N1CC[C@@H](N(C)C)C1 | enzyme activity, inhibitor | human, liver microsomes | 10 µM | inhibition | < 20% |
| Cc1ccc(C(=O)N2CCOC[C@H]2Cc2cccc(-n3nccn3)c2)c(-n2nccn2)c1 | enzyme activity, inhibitor | human, liver microsomes | 100 µM | inhibition | 23% |
| COc1ccc(Oc2ccc(CN(Cc3ccccc3)Cc3cnc4nc(N)nc(N)c4n3)cc2)cc1 | enzyme activity, inhibitor, luciferase |  | 10 µM | inhibition | -21.8% |
| CC1(CO)C(O[C@@H]2O[C@H](C(=O)O)[C@@H](O)[C@H](O)[C@H]2O)CC[C@@]2(C)C1CC[C@]1(C)C2CC=C2[C@H]3CC(C)(C)[C@H](O)[C@@H](O)[C@]3(CO)[C@H](O)C[C@]21C (stereo partly drawn) | enzyme activity, inhibitor, mass spectrometry | human, liver microsomes |  | IC50 | > 90 µg/mL |
